We go through one compound from ChEMBL document CHEMBL4152223 (Eur J Med Chem, 2018).

pIC50: −log10 of the molar value. In brackets after ≈: the same amount, converted by molar mass. Activity calls are given as the source filed them. The rule behind the calls is not given here. Bounds are passed on as bounds.

The test system of series [1] is Mycobacterium kansasii. In words: Antimycobacterial activity against Mycobacterium kansasii 235/80 after 21 days. The format is functional. The conditions noted are these: 235/80, 504 h.
Series [2] relates to Mycobacterium kansasii. In words: Antimycobacterial activity against Mycobacterium kansasii 6509/96 after 21 days. The format is functional. The conditions noted are these: 6509/96, 504 h.
The subject of series [3] is Mycobacterium kansasii. In words: Antimycobacterial activity against Mycobacterium kansasii 6509/96 after 7 days. The format is functional. The conditions noted are these: 6509/96, 168 h.
Series [4] concerns the target T1, Enoyl-[acyl-carrier-protein] reductase [NADH] (Mycobacterium tuberculosis) (UniProt P9WGR1).
T1 sequence (whole entry): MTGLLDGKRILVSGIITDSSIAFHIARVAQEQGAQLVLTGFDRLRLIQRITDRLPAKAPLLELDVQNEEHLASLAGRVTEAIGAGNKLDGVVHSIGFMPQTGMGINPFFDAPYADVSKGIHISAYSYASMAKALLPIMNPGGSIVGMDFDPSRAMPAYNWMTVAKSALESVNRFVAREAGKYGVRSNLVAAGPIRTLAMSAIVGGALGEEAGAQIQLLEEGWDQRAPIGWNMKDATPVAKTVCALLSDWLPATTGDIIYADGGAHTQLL
In words: Inhibition of Mycobacterium tuberculosis H37Rv InhA assessed as reduction of trehalose dimycolate synthesis at 40 uM preincubated for 1 hr followed by [14C]glucose addition and measured after 24 hrs by TLC analysis.

The subject of series [5] is Mycobacterium kansasii. In words: Antimycobacterial activity against Mycobacterium kansasii 235/80 after 14 days. The format is functional. The conditions noted are these: 235/80, 336 h.
Series [6] has as its system Mycobacterium avium. In words: Antimycobacterial activity against INH/RIF/OFX resistant Mycobacterium avium 330/88 after 14 days. The format is functional. The conditions noted are these: 330/88, 336 h.
Series [7] concerns the target T1, Enoyl-[acyl-carrier-protein] reductase [NADH] (Mycobacterium tuberculosis). In words: Inhibition of Mycobacterium tuberculosis H37Rv InhA assessed as reduction of methyl esters of fatty acid synthesis at 40 uM preincubated for 1 hr followed by [14C]glucose addition and measured after 24 hrs by TLC analysis.
Series [8] deals with Mycobacterium tuberculosis. In words: Effect on short chain fatty acid acid synthesis in Mycobacterium tuberculosis H37Rv at 40 uM preincubated for 1 hr followed by [14C]glucose addition and measured after 24 hrs by TLC analysis. The format is functional, organism-based.
Series [9] deals with Mycobacterium tuberculosis. In words: Antimycobacterial activity against Mycobacterium tuberculosis H37Rv after 25 days by drop dilution method. The format is functional, organism-based.
Series [10] concerns the target T1, Enoyl-[acyl-carrier-protein] reductase [NADH] (Mycobacterium tuberculosis). In words: Inhibition of Mycobacterium tuberculosis H37Rv InhA assessed as reduction of alpha mycolic acid synthesis at 40 uM preincubated for 1 hr followed by [14C]glucose addition and measured after 24 hrs by TLC analysis.
Series [11] relates to Mycobacterium tuberculosis. In words: Antimycobacterial activity against Mycobacterium tuberculosis H37Rv after 21 days. The format is functional. The conditions noted are these: 504 h.
Series [12] deals with T1, Enoyl-[acyl-carrier-protein] reductase [NADH] (Mycobacterium tuberculosis). In words: Inhibition of Mycobacterium tuberculosis H37Rv InhA assessed as reduction of trehalose monomycolate synthesis at 40 uM preincubated for 1 hr followed by [14C]glucose addition and measured after 24 hrs by TLC analysis.
The subject of series [13] is Mycobacterium kansasii. In words: Antimycobacterial activity against Mycobacterium kansasii 235/80 after 7 days. The format is functional. Particulars: 235/80, 168 h.
The target of series [14] is T1, Enoyl-[acyl-carrier-protein] reductase [NADH] (Mycobacterium tuberculosis). In words: Inhibition of Mycobacterium tuberculosis H37Rv InhA assessed as reduction of phosphatidylethanolamine synthesis at 40 uM preincubated for 1 hr followed by [14C]glucose addition and measured after 24 hrs by TLC analysis.
A further series deals with HepG2. In words: Cytotoxicity against human HepG2 cells assessed as reduction in cell viability by MTS assay. The format is cell-based. Put shortly:
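HepG2 human hepatocellular carcinoma cells (passage 2-4) were cultured in Eagle's MEM with 10% FBS, 1% L-glutamine and non-essential amino acids. Compounds were dissolved in DMSO and tested in triplicate at eight concentrations. Viability was read by colorimetric MTS tetrazolium reduction. Controls were 100% viability and 0% viability (10% DMSO). IC50 is the concentration reducing viability to 50% of control.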

Series [15] relates to Mycobacterium tuberculosis. In words: Antimycobacterial activity against Mycobacterium tuberculosis H37Rv over producing InhA after 25 days by drop dilution method. The format is functional, organism-based.
Series [16] concerns Mycobacterium kansasii. In words: Antimycobacterial activity against Mycobacterium kansasii 6509/96 after 14 days. The format is functional. Particulars: 6509/96, 336 h.
The test system of series [17] is Mycobacterium avium. In words: Antimycobacterial activity against INH/RIF/OFX resistant Mycobacterium avium 330/88 after 21 days. The format is functional. The conditions noted are these: 330/88, 504 h.
Series [18] deals with T1, Enoyl-[acyl-carrier-protein] reductase [NADH] (Mycobacterium tuberculosis). In words: Inhibition of Mycobacterium tuberculosis H37Rv InhA assessed as reduction of cardiolipin synthesis at 40 uM preincubated for 1 hr followed by [14C]glucose addition and measured after 24 hrs by TLC analysis.
In series [19] the test system is Mycobacterium tuberculosis. In words: Antimycobacterial activity against Mycobacterium tuberculosis H37Rv after 14 days. The format is functional. The conditions noted are these: 336 h.
Series [20] addresses T1, Enoyl-[acyl-carrier-protein] reductase [NADH] (Mycobacterium tuberculosis). In words: Inhibition of Mycobacterium tuberculosis H37Rv InhA assessed as reduction of methoxy and keto mycolic acid synthesis at 40 uM preincubated for 1 hr followed by [14C]glucose addition and measured after 24 hrs by TLC analysis.
Series [21] can be described thus: Selectivity index, ratio of IC50 for human HepG2 cells to MIC for Mycobacterium tuberculosis H37Rv after 14 days. The format is toxicity. Particulars: read-out: Selectivity Index. The method, boiled down:
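SI is calculated as HepG2 IC50 divided by MIC. HepG2 cells (passage 2-4) were grown in EMEM with 10% FBS, L-glutamine and non-essential amino acids. Compounds in DMSO were tested in triplicate at eight concentrations, and viability was read by MTS tetrazolium reduction. IC50 is the concentration reducing viability to 50% of control. 10% DMSO served as the 0% viability control.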

`CNC(=O)NNC(=O)c1ccncc1`: the minimum inhibitory concentration (MIC) against Mycobacterium kansasii [1] was over 1000 µM; with Mycobacterium kansasii [2], 1000 µM (≈ 194 µg/mL); in the series with Mycobacterium kansasii [3], 500 µM (≈ 97.1 µg/mL); in the series with Mycobacterium kansasii [5], over 1000 µM; in the series on Mycobacterium avium [6], over 1000 µM; in series [11], 1 µM (≈ 0.194 µg/mL). Besides, the MIC in the series on Mycobacterium kansasii [13] is 1000 µM (≈ 194 µg/mL); against Mycobacterium kansasii [16] it was 500 µM (≈ 97.1 µg/mL); in the series on Mycobacterium avium [17], over 1000 µM; in series [19], 0.5 µM (≈ 0.0971 µg/mL). Further, the inhibition entry in series [4], in series [7], in series [10], in series [12], in [14] and in series [18] was “Active” in each case. In series [20], the inhibition result was “Active”. Further, the outcome in series [8], in series [9] and in series [15] was inactive. Also, the pIC50 in the series on HepG2 is under 2.30. The selectivity ratio at 336 h in series [21] was over 5000.
